# Reference: PMC4545405 (ACS chemical biology, 2013)
# Like-named read-outs stand apart in the source and are kept apart here.
# Legend:
# [1] = system: WspR with C240A substitution; test: DGC activity assay of C240A WspR; type: biochemical, Pseudomonas aeruginosa; details: 50 μM
# Procedure, shortened: (§1)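 Purified WspR point mutants (C49A, C240A, or AxxA at the RxxD I-site), expressed from cloned alleles. Diguanylate cyclase activity measured by thin-layer chromatography (TLC) with test compound or cdiGMP at 50 μM, against a DMSO control. Compounds were dissolved in DMSO.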
# [2] = system: AxxA WspR (RxxD I-site abolished); test: DGC activity assay of AxxA WspR; type: biochemical, Pseudomonas aeruginosa; details: 50 μM
# Procedure, shortened: as §1
# [3] = system: PDE (RocR, PvrR, FimX) or PilZ (Alg44, PA3353) proteins; test: DRaCALA inhibition of 32P-cdiGMP binding to PDE and PilZ proteins; set-up: species or system P. aeruginosa; details: Eb 50 μM
# Procedure, shortened: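 Purified protein was mixed with ³²P-cdiGMP in the presence of 50 μM test compound or DMSO, then spotted on nitrocellulose. Spots were imaged by phosphorimager. Fraction bound = corrected bound-ligand intensity ÷ total spot intensity.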
# PA14 ΔretS = test: Crystal violet pellicle assay, DGC-independent biofilm formation; type: cell-based, Pseudomonas aeruginosa
# P. aeruginosa PA14 = test: Growth curves; type: cell-based, Pseudomonas aeruginosa; details: 50 μM, LB, 37 °C, 16 hours, vs DMSO
# Procedure, shortened: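 P. aeruginosa PA14 grown overnight in LB at 37 °C with shaking, then subcultured in LB with 50 μM test compound or 2% DMSO alone. Grown with shaking at 37 °C for 16 h. A600 read every 5 minutes.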
# WspR [4] = target: T1, WspR (Pseudomonas aeruginosa, UniProt Q9HXT9); test: WspR DGC activity assay by TLC; type: biochemical; details: for DGC activity of wild-type WspR (inhibition): 50 μM; for WspR activity after DTT treatment of preincubated WspR: with DTT
# [5] = system: P. aeruginosa PA14 overexpressing DGCs; test: Swim motility assay of PA14 overexpressing DGCs; type: cell-based, Pseudomonas aeruginosa; details: for change in swimming motility compared to the DMSO control: PA14 overexpressing PA0847, IPTG; for change in swimming motility compared to the DMSO control / increase in swimming diameter compared to the DMSO control: 50 μM
# PelD = PelD (Pseudomonas aeruginosa, UniProt A0A0H2ZD98); test: DRaCALA / DRaCALA-HTS inhibition of 32P-cdiGMP binding to PelD; details: for fraction bound of 32P-cdiGMP to PelD in DRaCALA-HTS: NCC1 library screen, cutoff 3 standard deviations below the average
# WspR [6] = target: T1, WspR; test: DRaCALA inhibition of 32P-cdiGMP binding to WspR
# [7] = system: WspR with C49A substitution; test: DGC activity assay of C49A WspR; type: biochemical, Pseudomonas aeruginosa; details: 50 μM
# Procedure, shortened: as §1
# PA14 pMMB-WspR = test: Crystal violet pellicle assay, DGC-dependent biofilm formation; type: cell-based, Pseudomonas aeruginosa; details: IPTG-induced WspR, static incubation 30 °C, 16 hours
# Alg44 = Alg44 (Pseudomonas aeruginosa, UniProt Q9HY69); test: DRaCALA / DRaCALA-HTS binding of 32P-cdiGMP to Alg44; details: for Kd: Kd of Alg44 binding to 32P-cdiGMP
# [8] = PA14 overexpressing PA1107, IPTG
# [9] = PA14 overexpressing PA1120, IPTG
# [10] = PA14 overexpressing PA1727, IPTG
# Chain of Alg44 (Q9HY69 whole entry): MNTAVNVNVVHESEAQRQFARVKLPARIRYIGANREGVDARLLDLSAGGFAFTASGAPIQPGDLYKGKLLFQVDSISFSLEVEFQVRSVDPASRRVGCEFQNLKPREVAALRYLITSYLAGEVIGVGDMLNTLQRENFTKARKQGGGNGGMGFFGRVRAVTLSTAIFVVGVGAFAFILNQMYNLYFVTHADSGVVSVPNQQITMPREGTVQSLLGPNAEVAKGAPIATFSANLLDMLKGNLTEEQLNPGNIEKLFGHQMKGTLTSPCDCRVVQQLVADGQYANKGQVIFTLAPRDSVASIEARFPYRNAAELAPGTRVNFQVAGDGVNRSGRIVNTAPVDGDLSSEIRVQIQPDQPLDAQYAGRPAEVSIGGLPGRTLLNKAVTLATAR
SMILES,DGC activity of C240A WspR (inhibition) [1],DGC activity of AxxA WspR (inhibition) [2],reduction of 32P-cdiGMP binding to PDE or PilZ proteins [3],DGC-independent biofilm formation (PA14 ΔretS),growth of P. aeruginosa PA14 (P. aeruginosa PA14),DGC activity of wild-type WspR (inhibition) (WspR [4]),WspR activity after DTT treatment of preincubated WspR (WspR [4]),change in swimming motility compared to the DMSO control [5],"increase in swimming diameter compared to the DMSO control [5, 8]","increase in swimming diameter compared to the DMSO control [5, 9]","increase in swimming diameter compared to the DMSO control [5, 10]","increase in swimming diameter compared to the DMSO control ([5]; PA14 overexpressing WspR, IPTG)",fraction bound of 32P-cdiGMP to PelD in DRaCALA-HTS (PelD),DGC activity of C49A WspR (inhibition) [7],reduction of biofilm formation compared to the DMSO control (PA14 pMMB-WspR),other results
"O=c1c2ccccc2[se]n1-c1ccccc1 [Eb, ebselen]",completely refractory,no longer inhibited,≤ 25%,Neither Eb nor EbO reduced biofilm formation,No difference in growth,inhibited,returned WspR activity to the level of the DMSO control,no change in swimming motility,3.4 fold,2.5 fold,1.1 fold,2 fold,below the positive cutoff of 3 standard deviations below the average,still susceptible to inhibition,~ 40%,inhibition at 50 µM (WspR [4]; read-out: reduction of WspR activity (velocity)): 87%; WspR velocity at varying substrate and Eb concentrations (WspR [4]; varying substrate concentrations): reduced WspR velocity in a concentration dependent manner; IC50 (PelD): 5 ± 2 µM; inhibition at 50 µM (PelD; read-out: reduction of cdiGMP binding to PelD): 80%; IC50 (WspR [6]): 13.6 ± 0.5 µM; inhibition at 50 µM (WspR [6]; read-out: reduction of cdiGMP binding to WspR): 90%
"O=C1c2ccccc2[Se](=O)N1c1ccccc1 (centres unmarked) [EbO, ebselen oxide]",completely refractory,no longer inhibited,did not reduce,Neither Eb nor EbO reduced biofilm formation,No difference in growth,inhibited,returned WspR activity to the level of the DMSO control,no change in swimming motility,4 fold,3.4 fold,1.3 fold,2.5 fold,,still susceptible to inhibition,~ 40%,"reduction of WspR activity (velocity) (WspR [4]; 10 μM GTP, inhibitor 50 μM): 87%; reversal of cdiGMP-mediated repression of swimming, concentration dependence ([5]; PA14 overexpressing PA3702, IPTG, different concentrations): at a lower concentration; reduction of cdiGMP binding to PelD (PelD; compared to the DMSO control, Eb 50 μM): ~ 60%; IC50 (PelD; read-out: IC50 for PelD (inhibition of cdiGMP binding), DRaCALA): 5 ± 2 µM; IC50 for WspR (inhibition of cdiGMP binding) (WspR [6]; DRaCALA): did not show inhibition; reduction of cdiGMP binding to WspR (WspR [6]; compared to the DMSO control, Eb 50 μM, no preincubation): ~ 30%; reduction of 32P-cdiGMP binding to WspR after preincubation (WspR [6]; preincubation of WspR for 30 minutes before addition of 32P-cdiGMP): 86%"
"Nc1nc2c(ncn2[C@@H]2O[C@@H]3COP(=O)(O)O[C@H]4[C@@H](O)[C@H](n5cnc6c(=O)[nH]c(N)nc65)O[C@@H]4COP(=O)(O)O[C@H]3[C@H]2O)c(=O)[nH]1 [cdiGMP, cyclic-di-GMP]",inhibited,no longer inhibited,,,,inhibited,,,,,,,no binding was observed,still susceptible to inhibition,,"average fraction bound of 32P-cdiGMP to Alg44 with cdiGMP competitor (Alg44; 384-well plate, 25 μM unlabeled cdiGMP): 0.007±0.005; Kd (Alg44; 384 well format, HTS-DRaCALA): 0.239 ± 0.007 µM; Kd (Alg44; fraction bound in individual reaction mixtures): 0.38 ± 0.02 µM"
